A number with no mark means an inactive call. Results filed as inconclusive are left out. The source made the active and inactive calls.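 Rule for the calls, unless noted: active = cell viability at or below a set limit in both duplicate runs, the limit being the all-compound median minus 4 SD (cut at about 23% in these data, passing the limit was not always enough); inconclusive = no clear call, values can overlap the other calls; inactive = the rest.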
Assays:
[1] = OD615 S. cerevisiae growth inhibition, permissive medium, pilot counter-assay, permissive growth control for S. cerevisiae lifespan shortening project (AID 705;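 active = growth inhibition above 25% in both replicates, a cutoff set 3 SD above the mean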); conditions: OD615, 24 h, at 10 µM, active compounds read high
Method in brief: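 Timing: 24 h exposure, 30 °C / Material: Saccharomyces cerevisiae strain carrying genetically modified DeaD replicative-lifespan system / Signal: OD at 615 nm / Compound: 10 µM single dose, 0.25% DMSO / Medium: SC raffinose/galactose permissive medium / Evaluation: reduction in yeast growth (OD615)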

[2] = Restrictive medium S. cerevisiae growth inhibition, OD615, pilot screen of yeast lifespan reduction project, restrictive growth control (AID 706;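 active = growth inhibition above a set limit, 3 SD over mean compound inhibition, in both replicates, cut at about 43% in these data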;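 note: modified DeaD lifespan yeast strain shifted to restrictive glucose medium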); conditions: OD615, 48 h, at 10 µM, active compounds read high
Method in brief: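 System: Engineered S. cerevisiae DeaD strain | Detection: OD615 | Buffer or medium: CSMM-D glucose medium | Doses: 10 µM compound, 0.25% DMSO | Timing: 4 h pre-growth plus 48 h compound exposure, 30 °C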

[3] = viability gain of MRP-1-high H69AR cells under doxorubicin, pilot screen, MRP-1 activator project, CellTiter-Glo, duplicate (AID 807;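 active = viability increase at or above a cutoff of the median across tested compounds plus 3 SD, cut at about 8.5% in these data, passing the limit was not always enough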;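 note: compound pretreatment 18-22 h then 72 h combined with doxorubicin; 0% = doxorubicin alone and 100% = vehicle without doxorubicin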); conditions: H69AR viability with doxorubicin, CellTiter-Glo luminescence; at 10 µM; active compounds read high
[4] = growth suppression of beta-catenin knockout HCT116, pilot screen, human colon tumor cells (AID 823); conditions: CellTiter-Glo, 60 h, at 10 µM, active compounds read low;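 note: 0% = wells killed by 20 µM Hyamine and 100% = untreated DMSO cell wells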
[5] = growth suppression of PTEN-deleted HCT116, pilot screen, cell-based, HCT116 clonal line, CellTiter-Glo (AID 824;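 active = viability at or below 27.92% in each of two runs, the all-compound median minus 4 SD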;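 note: 0% = 20 µM Hyamine control and 100% = vehicle cell control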); conditions: 60 h, at 10 µM, active compounds read low
[6] = inhibitors of the yeast RAM network, pilot screen, dse1pr::URA3 reporter, 5-FOA selection (AID 869;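 active = inhibition over a set limit, the all-compound mean plus 3 SD, in both replicate runs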;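 note: 0% = DMSO wells with no growth and 100% = 10 µM 1-NA-PP1 with full growth; RAM network block rescues cells from 5-FOA so hits raise OD615 growth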); conditions: S. cerevisiae dse1pr::URA3 5-FOA growth, OD615, 2 d; at 10 µM; active compounds read high; strain carries analog-sensitive mutant Cbk1 kinase
[7] = RAM signaling pathway blockade in yeast – S. cerevisiae, Pdr1DBD-CYC8 efflux-inhibited sensitized strain, primary screen (AID 1298;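 active = RAM network inhibition above 8.4% in each of two replicates, 3 SD over the compound average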;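 note: 0% = DMSO untreated cells without growth and 100% = 10 µM 1-NA-PP1 full growth; higher means more yeast growth rescued from 5-FOA killing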); conditions: S. cerevisiae cbk1-as DSE1-URA3 strain, 5-FOA growth OD615, 2 d; at 50 µM; active compounds read high

Row | SMILES | growth inhibition [1] [%] | growth inhibition [2] | viability increase [3] [%] | viability [4] [%] | viability [5] [%] | inhibition [6] [%] | RAM network inhibition [7] [%]
1 | CC(C)(CC(=O)O)Cc1nc(-c2ccc(Cl)cc2)no1 | 2.38 | 10.4% | 1.26 | 100 | 93.2 | 0.855 | -3.9
2 | CC(=O)Nc1ccc(S(=O)(=O)NCCSCc2ccco2)cc1 | -4.83 | 16.6% | -4.43 | 82.2 | 86 | 2.15 | 2.29
3 | O=C(c1cnc2n(c1=O)CCS2)N1CCN(C(c2ccccc2)c2ccc(Cl)cc2)CC1 (configuration not stated) | -9.19 | -3.16% | -5.31 | 79.1 | 63.7 | 1.31 | 2.72
4 | CCOC(=O)c1cn[nH]c1N | -3.76 | 10.1% | 0 | 101 | 102 | -0.235 | 0.61
5 | CCc1cc(Br)ccc1N1C(=O)C2CC=CCC2C1=O (configuration not stated) | -6.14 | -7.71% | 0.19 | 86.5 | 94.9 | 1.2 | 0.4
6 | CCn1c(O)c(C2=NCCCC2)c2ccccc21 | 0.575 | 11.6% | -0.12 | 95 | 102 | -0.49 | 1.14
7 | COc1ccc(NC(=O)N(Cc2ccc(C)cc2)Cc2ccccn2)c(OC)c1 | -3.04 | 7.11% | -1.9 | 91 | 96 | 0.455 | 4.18
8 | Cc1ccn2c(-c3csc(NCc4ccco4)n3)c(C)nc2c1 | -1.21 | 2.84% | -4.37 | 66.6 | 71.8 | 3.51 | 3.65
9 | CC(C)=C1C2C=CC1C(C(=O)Nc1cc(C)ccc1C)C2C(=O)O (configuration not stated) | -14.6 | -12.2% | -4.28 | 87.4 | 85.8 | 1.78 | 6.92
10 | C=CCSc1nnc2nc3c(nn12)c1cc(C)ccc1n3CC=C | 10.7 | 51.1% (active) | -3.51 | 88 | 82.6 | 1.21 | 3.23
11 | Cc1cccc(Cn2c(N3CCCCC3C)nc3c2c(=O)[nH]c(=O)n3C)c1 (configuration not stated) | -17.5 | -16.4% | -5.08 | 89.3 | 78 | 0.805 | 2.4
12 | Cc1sc2ncnc(Sc3nnc4sc5ccccc5n34)c2c1C | 6.21 | -2.07% | -3.97 | 55.4 | 65.2 | 2.33 | 5.95
13 | Cc1cc(NC(=O)CSCc2nc(-c3cccc(Cl)c3)oc2C)no1 | -12.6 | -5.47% | 1.25 | 94.3 | 95.5 | 1.98 | 11.2
14 | CCOc1ccc(C2CC(c3ccc(F)cc3)Nc3nc(N)nn32)cc1 (configuration not stated) | 4.3 | 6.27% | 2.97 | 105 | 101 | 0.7 | 0.88
15 | Cc1ccc2c(c1)C(c1ccccc1)N(C(=O)C(C)C)CC(=O)N2 (configuration not stated) | -14.9 | -15.6% | -1.2 | 102 | 92.1 | 1.64 | 4.21
16 | CC1CC(C)CN(S(=O)(=O)c2cccc3cccnc23)C1 (configuration not stated) | -4.23 | -6.44% | -4.51 | 87.9 | 94.9 | -0.45 | 1.83
17 | Cc1cccc(OCCCC(=O)Nc2ccc(N3CCOCC3)cc2)c1 | -17 | -11.5% | -0.5 | 90.7 | 96.8 | 2.59 | 3.73
18 | O=C(Nc1ccccc1)C1CC=CCC1C(=O)OCC1CCCO1 (configuration not stated) | -9.52 | -20.7% | 0.15 | 102 | 102 | 2.69 | 0.98

Row | SMILES | growth inhibition [1] [%] | growth inhibition [2] | viability increase [3] [%] | viability [4] [%] | viability [5] [%] | inhibition [6] [%] | RAM network inhibition [7] [%]
19 | CCn1c(CNC(=O)C(C)(C)C)nc2ccccc21 | -13.2 | -10.8% | -1.1 | 104 | 101 | 1.73 | 1.9
20 | CC(C)Sc1nc(SCC(=O)NCc2ccco2)c2c3c(sc2n1)COC(C)(C)C3 | -10.2 | -10.9% | -3.75 | 83.2 | 86.2 | 0.615 | 11.6
21 | C#CCn1c(=NC(=O)c2cccs2)sc2cccc(OC)c21 | -11.2 | -16.3% | -3.51 | 79.6 | 73.9 | 3.34 | 7.2
22 | CCOC(=O)N1CCN(C2CC(=O)N(c3ccccc3)C2=O)CC1 (configuration not stated) | 4.38 | 10.5% | 0.58 | 100 | 101 | 0.005 | -0.04
23 | CC(C)c1ccc(NC(=O)c2cccnc2)cc1 | -3.85 | -12.2% | 0.68 | 89.4 | 94.3 | 0.32 | 2.26
24 | N=c1n(CCOc2ccccc2)c2ccccc2n1CCN1CCOCC1 | -1.46 | 6.28% | -3.52 | 82.5 | 85.8 | 0.845 | -0.47
25 | Cc1ccc2c(c1)NC(=O)C(CC(=O)O)O2 (configuration not stated) | 2.33 | 0.555% | -0.27 | 103 | 99.7 | 1.48 | 4.69
26 | O=C(NCc1cccnc1)c1nnc(Cc2ccc(F)cc2)o1 | 7.17 | 2.65% | 2.16 | 98.4 | 103 | 0.03 | 3.62
27 | CN(C)CCN(Cc1ccccc1)c1ccnc(N(C)C)c1C#N | -13.2 | -17.6% | -4.22 | 85.2 | 89.5 | 1.11 | 2.08
28 | C=CCn1c(CCCNC(=O)CCC)nc2ccccc21 | 2 | 0.97% | -0.01 | 99.4 | 103 | -0.095 | 4.24
29 | COc1cc(CNC(=O)OCC(C)C)cc(OC)c1OC | -11.4 | -20.8% | -0.03 | 99.7 | 99 | 0.19 | -0.93
30 | O=C(NCCc1ccc(S(=O)(=O)N2CCCC2)cc1)c1cccs1 | 2.67 | 7.14% | -1.73 | 93.4 | 90.2 | 0.545 | 6.32
31 | Cc1csc2nc(CNC(=O)C3CC=CCC3C(=O)O)cn12 (configuration not stated) | -3.37 | 16.7% | -2.9 | 93.7 | 94 | 2.62 | -0.42
32 | Cc1ccc(CN2C(=O)/C(=C3\SC(N4CCOCC4)=NC3=O)c3cc(Br)ccc32)cc1 | -10.5 | -12.1% | -1.85 | 76.7 | 79.7 | 0.615 | 9.54
33 | Cc1cccc(NC(=O)NCCN2C(=O)C3C4C=CC(C4)C3C2=O)c1 (configuration not stated) | -11.4 | 8.84% | -1.25 | 104 | 96.4 | 1.83 | 0.37
34 | O=C1c2ccccc2NC(c2ccccc2)N1c1ccc(O)cc1 (configuration not stated) | -0.23 | 1.65% | -3.15 | 87.1 | 90.8 | 1.19 | 1.89
35 | COC(=O)c1ccc(NS(=O)(=O)c2ccc3c(c2)oc(=O)n3C)cc1 | -4.12 | -3.33% | 1.49 | 103 | 96.4 | 0.69 | 7.21
36 | COc1ccc(S(=O)(=O)Cc2ccc(C(=O)N3CCN(C(=O)c4ccco4)CC3)o2)cc1 | 0.785 | 1.27% | -2.09 | 92.8 | 100 | 2.06 | 3.94

— PubChem BioAssay
